# Sampled rows, rich in hits. Any-hit rate of the full collection: about 2.4%.
# MT stabilizer: microtubule stabilization, imaging screen | HeLa tubulin immunostaining HCS, 24 h; share of cells brighter than vehicle mean+2SD | % tubulin-high responders, % at 10 µM | 200,000 compounds, 0.83% hits | AID 2205;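 active = plate Z-score above 3 for both tubulin-high and condensed-nucleus cell shares, with cell loss under 80%, at 10 µM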;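 also: anti alpha tubulin signal scored within the nucleus-defined area of each cell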
# HSV augment: HSV replication enhancement | AID 1956 | maximum fold increase | HSV replication augmentation in cells, fold increase | 220,000 compounds, 0.005% hits; in the data active = maximum fold increase above about 1.5; inconclusive = no clear call, values can overlap the other calls; tested in PC3 cells
# b-catenin transl: alters nuclear translocation of beta-catenin in HeLa cells. nuclear translocation activity, % at 5 µM. 190,000 compounds, 0.3% hits. immunofluorescence imaging. AID 1665;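 active = nuclear translocation activity above 50% at 5 µM, with a well cell count of 50 or more; inconclusive = wells under 50 cells across six images, flagged as toxic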;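 also: per-cell ratio of nuclear to cytoplasmic median beta-catenin stain intensity; plate controls were DMSO negative control for no effect and GSK-3 inhibitor IX positive control for full effect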
#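 System: HeLa cells, endogenous beta-catenin; compound dosing: 5 µM primary single dose, 0.1% DMSO, 0.02–20 µM confirmation series; incubation: 24 h compound exposure at 37°C, 5% CO2; signal: beta-catenin immunofluorescence imaging with DAPI; evaluation: % activation, nuclear-to-cytoplasmic median beta-catenin signal ratio per cell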
# ROMK primary: modulates human ROMK potassium channel activity; 130,000 compounds, 2% hits; P48048; B-score at 10 µM; Tet-inducible ROMK, thallium flux fluorescence; actives lie on both sides;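 active = signal ratio slope over the read window, or its plate-corrected B-score, at least 3 SD from the plate mean, either direction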;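 also: B-score of the F/F0 ratio slope over 7 to 12 s after thallium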
# Target sequence (P48048 whole entry, looked up): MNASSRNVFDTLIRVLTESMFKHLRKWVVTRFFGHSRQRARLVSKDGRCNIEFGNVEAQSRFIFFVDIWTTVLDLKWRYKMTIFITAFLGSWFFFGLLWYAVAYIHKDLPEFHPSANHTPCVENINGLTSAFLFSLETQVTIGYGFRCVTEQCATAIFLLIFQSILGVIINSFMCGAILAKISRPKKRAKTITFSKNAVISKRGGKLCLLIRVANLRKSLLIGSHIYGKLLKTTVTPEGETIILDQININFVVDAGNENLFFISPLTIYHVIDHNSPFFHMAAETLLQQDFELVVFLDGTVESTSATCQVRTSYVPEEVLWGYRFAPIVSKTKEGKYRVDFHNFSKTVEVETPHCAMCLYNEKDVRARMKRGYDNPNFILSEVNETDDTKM
# Insulin prom inh: TRM-6 insulin promoter activity inhibition | inhibition, % at 2 µM | TRM-6 cells, insulin promoter-eGFP reporter, imaging; reporter expression induced with tamoxifen | 130,000 compounds, 0.9% hits | AID 1273;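 active = inhibition above the mean plus 3 SD, with well images judged a real hit on visual review, cut at about 60% in these data, passing the limit was not always enough; inconclusive = inhibition over the cutoff but images rejected on review; inactive = inhibition not above the cutoff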
# An asterisk follows results filed as active; i = inactive; ? = inconclusive; / = no result given.
SMILES,MT stabilizer,HSV augment,b-catenin transl,ROMK primary,Insulin prom inh
CC(C)C(c1nnnn1Cc1ccco1)N1CCN(C2CCCC2)CC1 (stereo unspecified),4,i,0,-1.1,/
CCc1nnc(NC(=O)c2c(OC)cccc2OC)s1,1,i,-1,/,i
O=C(COC(=O)[C@@H]1CCCN1S(=O)(=O)c1ccccc1F)Nc1ccc(OC(F)F)cc1,3,i,-2,-1.1,13
Cc1ccc(OCC(=O)NC(=S)Nc2ccc(Br)cn2)cc1,/,i,0,/,/
CCOC(=O)c1c(-c2ccccc2)csc1NC(=O)C1CCCO1 (stereo unspecified),3,i,3,-0.042,/
COc1cccc(SCc2noc(C(=O)NCCC(C)C)c2C(=O)NCCC(C)C)c1,/,i,/,/,/
COc1cc(/C=C\C(=O)NCc2ccc3[nH]c(C)cc3c2)cc(OC)c1OC,4,i,-3,1,66*
CSc1sc(C(=O)NC(=O)NCc2ccncc2)c(C)c1-c1ccon1,/,i,-1,/,/
O=C(Nc1nnc(C2CC2)s1)c1ccc(Cl)c(S(=O)(=O)N2CCc3ccccc3C2)c1,2,i,-1,-0.37,60*
CCc1ccc(NC(=O)COc2ccc(F)cc2C(=O)c2cnn(-c3ccccc3)c2)cc1,20*,i,0,/,/
CC(C)(C)NC(=O)/C=C/c1cccc(C(F)(F)F)c1,1,i,-3,0.63,60*
O=C(CNc1ccccc1)N/N=C/c1c[nH]c2ccccc12,16*,i,19,0.074,7
C/C(=N\NC(=O)CCCNc1ccc(C)cc1)c1ccccn1,3,i,/,0.055,64*
Fc1ccccc1/C=N/NC(=S)Nc1ccc(Cl)cc1Cl,17*,i,?,/,-114
O=[n+]1c2c(n([O-])c3cc(F)c(N4CCCC4)cc31)CCC2,3,?,/,/,-11
COc1ccc(OC)c(CNC(=O)Cc2c(C(=O)O)[nH]c3ccc(Cl)cc23)c1,4,i,-2,0.36,78*
COc1cc2c(cc1OC)C(C)N(C(C)=O)CC2 (stereo unspecified),3,i,1,0.096,81*
CCN(C(=O)COC(=O)CNS(=O)(=O)c1ccccc1)c1ccccc1,4,i,-2,-0.9,40
Cc1cccc2cc3c(N)c(C(=O)Nc4ccc(N5CCOCC5)cc4)sc3nc12,3,i,2,/,-27
CCOC(=O)c1sc2nc(C)nc(NCCc3ccccn3)c2c1C,1,i,-1,-1.1,94*
CN1CCN(c2ccc([N+](=O)[O-])cc2C(=O)c2ccc(Cl)cc2)CC1,43*,i,185*,/,-30
Cc1cccc2[nH]c3c(N4CCC5(CC4)OCCO5)ncnc3c12,39*,i,57*,/,-23
O=C(O)CSc1ncn[nH]1,3,i,-1,/,77*
Cc1ccc2oc(-c3cccc(NC(=S)NC(=O)/C=C/c4ccco4)c3)nc2c1,37*,i,11,0.5,/
Cc1ccc(N=Nc2c(N)nn(-c3ccccc3)c2N)cc1,10*,i,2,2,6
SMILES,MT stabilizer,HSV augment,b-catenin transl,ROMK primary,Insulin prom inh
CN(CC(=O)NCCc1ccc(S(N)(=O)=O)cc1)c1ccccc1,7,i,-3,0.12,/
CCCn1c(=N)n(CC(O)COc2ccc(C)cc2)c2ccccc21 (stereo unspecified),/,i,-4,/,/
Cn1c(CNC(=O)c2ccccc2F)nnc1SCCOc1ccccc1,3,i,0,-0.11,/
COc1ccccc1NC(=O)CN1CCN(CC(=O)Nc2ccc(Cl)c(C(F)(F)F)c2)CC1,3,i,2,-2.5*,-107
Cc1cc(C)c2[nH]c(=O)c(CN(CC3CCCO3)C(=S)Nc3ccccc3)cc2c1 (stereo unspecified),4,i,-2,-0.26,/
CCOc1ccnc(OCC)c1Br,3,i,2,0.45,79*
COc1ccc(/C(C)=N/NC(=S)Nc2cc(C)ccc2C)cc1,6,i,1,-0.017,/
Cc1ccc(NC(=O)c2ccc(Cl)cc2Cl)cc1O,/,i,0,/,/
CC1=CC(C)(C)N(S(=O)(=O)c2ccc(C)cc2)c2ccc(C)cc21,10,i,/,2.2,51
Cc1cccc(-n2cnc(C(=O)N/N=C/c3ccccc3)c2)n1,3,i,/,/,43
COc1ccc(-c2csc(N(CCCN(C)C)C(=O)c3cccs3)n2)cc1,4,i,-1,/,-4
O=c1oc(-c2cccs2)nc2sc3c(c12)CCC3,3,i,2,/,-15
CCCc1ccc(-c2cc(C(=O)N/N=C/c3ccc([N+](=O)[O-])o3)c3ccccc3n2)cc1,35*,/,229*,-0.045,-38
COCCN1Cc2cccc(C(=O)N3CCN(c4cc(C)ccc4C)CC3)c2C1=O,6,i,/,/,/
COc1ccc(NC(=O)c2cc(-c3ccco3)on2)cc1,4,i,/,-0.33,11
O=C(CN1C(=O)CC(c2ccccc2)S(=O)(=O)c2ccccc21)N1CCCCC1 (stereo unspecified),4,i,-2,0.54,-44
Cc1nn(C)c(C)c1NS(=O)(=O)c1ccc(N2CCCC2=O)cc1,6,i,5,0.81,/
Cn1c(Cc2ccccc2)nnc1SCc1ccc(C(=O)O)cc1,4,i,/,0.47,75*
Cc1cccc(-c2ncc(CN3CCN(CCC(C)C)C(CCO)C3)cn2)c1 (stereo unspecified),3,i,0,-0.58,/
CC(C)Nc1ccc(Nc2ccnc3cc4ccccc4cc23)cc1,/,i,-2,/,/
O=C(NCc1cccs1)C1CCCN(c2nc3ccccc3o2)C1 (stereo unspecified),4,i,0,-0.12,-85
CN1CCN(c2nc(-c3ccccc3)nc(-c3ccccc3)c2C#N)CC1,9.8*,i,2,-0.28,/
CSc1cccc(-n2cc(-c3ccc4c(c3)OCO4)[nH]c2=O)c1,19*,i,162*,/,/
CCSc1nc2ccccc2n1C(=O)c1ccc(S(=O)(=O)N2CCCCC2)cc1,3,i,/,/,82*
Cc1ccc(-n2sc3ccccc3c2=O)cc1S(=O)(=O)N1CCCCC1,2,i,0,0.25,75*
SMILES,MT stabilizer,HSV augment,b-catenin transl,ROMK primary,Insulin prom inh
Cc1ccc(-n2c(-c3ccncc3)nnc2-c2cccs2)cc1,2,i,/,/,-3
N#CNC(=Nc1ccc(Cl)cc1)Oc1ccccc1,/,i,0,0.83,/
O=C(Nc1ncc(Cc2ccc(SC(F)F)cc2)s1)c1ccccc1,34*,/,2,2.1,-6
CC(C)c1csc(CN2CCCC(CCC(=O)NCc3ccccc3F)C2)n1 (stereo unspecified),25*,i,3,-0.074,-60
COc1cc(/C=C2\SC(=N)N(c3ccc(F)cc3)C2=O)ccc1O,10*,?,2,0.16,/
Cc1nc2c([nH]c3ccc(Br)cc32)s1,5,i,0,0.59,95*
CCOc1ccc(CN(C(=O)c2oc3cc(C)ccc3c2C)C2CCS(=O)(=O)C2)cc1 (stereo unspecified),41*,i,/,-0.72,66*

# From PubChem BioAssay
